Holding throughout (type): functional
Assay [1] has as its system Neisseria meningitidis. Description: Antibacterial activity against Beta-lactamase-negative Neisseria meningitidis assessed as percent resistant isolates by Etest method. Put shortly: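 Isolates were classed resistant using breakpoints drawn from several organizations. Serogroup A reference strain OR173/87 was included for quality control.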
Assay [2] relates to Neisseria meningitidis. The assay is described as follows: Antibacterial activity against Beta-lactamase-negative Neisseria meningitidis by Etest method.
The test system of assay [3] is Neisseria meningitidis. The assay is described as follows: Antibacterial activity against Beta-lactamase-negative Neisseria meningitidis assessed as percent intermediate isolates by Etest method. The method, boiled down:
(§1)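 Serogroup A reference strain OR173/87 included for quality control. Isolates were classed susceptible, intermediate or resistant using breakpoints drawn from several organizations.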

Assay [4] deals with Neisseria meningitidis. Description: Antibacterial activity against Beta-lactamase-negative Neisseria meningitidis assessed as percent susceptible isolates by Etest method. Put shortly:
as §1

The structures appear in SMILES notation. In brackets after ≈: the same amount, converted by molar mass.

As usually defined, the MIC is the lowest concentration that inhibits growth of the organism. For orientation: MIC50 means the lowest concentration that inhibits either 50% of growth or 50% of the strains tested, depending on the study. Low values mean greater potency, high ones weaker potency. Usually MIC90 stands for an inhibitory concentration at the 90% level, which refers to growth in some studies and to a panel of isolates in others. Consider `CC[C@H]1OC(=O)[C@H](C)[C@@H](O[C@H]2C[C@@](C)(OC)[C@@H](O)[C@H](C)O2)[C@H](C)[C@@H](O[C@@H]2O[C@H](C)C[C@H](N(C)C)[C@H]2O)[C@](C)(O)C[C@@H](C)C(=O)[C@H](C)[C@@H](O)[C@]1(C)O` [ERYTHROMYCIN], for which, in the assay on Neisseria meningitidis [1], the Activity worked out at 74%. Moreover, in the assay with Neisseria meningitidis [2], the lowest concentration to inhibit growth (MIC) was 0.032 µg/mL (≈ 0.0436 µM), the MIC50 stood at 0.75 µg/mL (≈ 1.02 µM) and the MIC90 is 1 µg/mL (≈ 1.36 µM). In addition, the Activity in the assay on Neisseria meningitidis [3] is recorded as 0%. The Activity in the assay on Neisseria meningitidis [4] is 26%.
Regarding `Nc1ccc(S(=O)(=O)Nc2ncccn2)cc1` [SULFADIAZINE], the figures for the Activity in the assay on Neisseria meningitidis [1], in the assay with Neisseria meningitidis [3] and in the assay on Neisseria meningitidis [4] were 94%, 6% and 0%, respectively. Moreover, the MIC50 with Neisseria meningitidis [2] is > 256 µg/mL. For the same compound, the MIC90 against Neisseria meningitidis [2] was > 256 µg/mL.
As to `CC1(C)S[C@@H]2[C@H](NC(=O)[C@H](N)c3ccccc3)C(=O)N2[C@H]1C(=O)O` [AMPICILLIN], the Activity is reported as 0% in the assay with Neisseria meningitidis [1], 1% in the assay with Neisseria meningitidis [3] and 99% in the assay with Neisseria meningitidis [4]. In the assay on Neisseria meningitidis [2], this compound returned an MIC50 of 0.064 µg/mL (≈ 0.183 µM). In addition, the MIC90 with Neisseria meningitidis [2] was found to be 0.094 µg/mL (≈ 0.269 µM).
For `CC1(C)S[C@@H]2[C@H](NC(=O)Cc3ccccc3)C(=O)N2[C@H]1C(=O)O` [PENICILLIN G], the Activity came to 0% in the assay with Neisseria meningitidis [1], 2% with Neisseria meningitidis [3] and 98% with Neisseria meningitidis [4]. Moreover, in the assay with Neisseria meningitidis [2], the MIC50 is 0.047 µg/mL (≈ 0.141 µM). Moreover, the MIC90 in the assay with Neisseria meningitidis [2] was 0.094 µg/mL (≈ 0.281 µM).
For the compound `O=C(O)c1cn(C2CC2)c2cc(N3CCNCC3)c(F)cc2c1=O` [CIPROFLOXACIN], the MIC50 in the assay with Neisseria meningitidis [2] was 0.004 µg/mL (≈ 0.0121 µM). In the assay on Neisseria meningitidis [2], this compound returned an MIC90 of 0.004 µg/mL (≈ 0.0121 µM). Besides, the Activity in the assay on Neisseria meningitidis [3] is listed as 0%; with Neisseria meningitidis [4] it was 100%.
In the assay on Neisseria meningitidis [2], `O=C(N[C@H](CO)[C@H](O)c1ccc([N+](=O)[O-])cc1)C(Cl)Cl` [CHLORAMPHENICOL] registered an MIC50 of 0.75 µg/mL (≈ 2.32 µM) and an MIC90 of 1 µg/mL (≈ 3.09 µM). For the same compound, in the assay on Neisseria meningitidis [3], the Activity turned out to be 0%. For the same compound, the Activity in the assay on Neisseria meningitidis [4] turned out to be 100%.
With `CN(C)[C@@H]1C(O)=C(C(N)=O)C(=O)[C@@]2(O)C(O)=C3C(=O)c4c(O)cccc4[C@@](C)(O)[C@H]3C[C@@H]12` [TETRACYCLINE], the Activity in the assay on Neisseria meningitidis [1] came out at 52%; in the assay with Neisseria meningitidis [3] it was 0%; in the assay with Neisseria meningitidis [4], 48%. The same compound showed an MIC50 with Neisseria meningitidis [2] of 2 µg/mL (≈ 4.5 µM). In the assay with Neisseria meningitidis [2], this compound yielded an MIC90 of 4 µg/mL (≈ 9 µM).
With `CO[C@H]1/C=C/O[C@@]2(C)Oc3c(C)c(O)c4c(O)c(c(/C=N/N5CCN(C)CC5)c(O)c4c3C2=O)NC(=O)/C(C)=C\C=C\[C@H](C)[C@H](O)[C@@H](C)[C@@H](O)[C@@H](C)[C@H](OC(C)=O)[C@@H]1C` [RIFAMPIN], the Activity was determined as 0% in the assay on Neisseria meningitidis [1], 1% in the assay with Neisseria meningitidis [3] and 99% with Neisseria meningitidis [4]. This compound also came in with an MIC50 in the assay with Neisseria meningitidis [2] of 0.064 µg/mL (≈ 0.0778 µM). Moreover, the MIC90 in the assay on Neisseria meningitidis [2] stood at 0.125 µg/mL (≈ 0.152 µM).
Take `CC1(C)S[C@@H]2[C@H](NC(=O)COc3ccccc3)C(=O)N2[C@H]1C(=O)O` [PENICILLIN V]: the Activity in the assay on Neisseria meningitidis [1] is recorded as 1%. In the assay on Neisseria meningitidis [2], this compound came in with an MIC of 0.016 µg/mL (≈ 0.0457 µM), an MIC50 of 0.19 µg/mL (≈ 0.542 µM) and an MIC90 of 0.38 µg/mL (≈ 1.08 µM). For the same compound, in the assay with Neisseria meningitidis [3], the Activity worked out at 0%. Further, the Activity with Neisseria meningitidis [4] is reported as 99%.
Take `CO/N=C(\C(=O)N[C@@H]1C(=O)N2C(C(=O)O)=C(CSc3nc(=O)c(O)nn3C)CS[C@H]12)c1csc(N)n1` [CEFTRIAXONE]: in the assay on Neisseria meningitidis [2], the MIC is < 0.002 µg/mL, the MIC50 was < 0.002 µg/mL and the MIC90 is < 0.002 µg/mL. In addition, in the assay on Neisseria meningitidis [3], the Activity worked out at 0%. Also, the Activity in the assay with Neisseria meningitidis [4] is given as 100%.
For `CO/N=C(\C(=O)N[C@@H]1C(=O)N2C(C(=O)O)=C(COC(N)=O)CS[C@H]12)c1ccco1` [CEFUROXIME], the results for the Activity in the assay with Neisseria meningitidis [1], with Neisseria meningitidis [3] and in the assay on Neisseria meningitidis [4] were 0%, 1% and 99%, respectively. For the same compound, the MIC50 against Neisseria meningitidis [2] was 0.047 µg/mL (≈ 0.111 µM). Besides, in the assay on Neisseria meningitidis [2], the MIC90 was determined as 0.094 µg/mL (≈ 0.221 µM).

(Values after ChEMBL document CHEMBL1649154, “Antibiotic susceptibility and characteristics of Neisseria meningitidis isolates from the African meningitis belt, 2000 to 2006: phenotypic and genotypic perspectives” (2009).)
